# Laboratory results: ChEMBL document CHEMBL3400126, “Benzo-fused lactams from a diversity-oriented synthesis (DOS) library as inhibitors of scavenger receptor BI (SR-BI)-mediated lipid uptake” (Bioorg Med Chem Lett, 2015)
# The source made the active and inactive calls. No cut-off for these calls is given here.
# Columns and labels:
# [1] = Aqueous solubility of the compound in PBS at pH 7.4 with 1 % DMSO after 24 hrs by UPLC-MS analysis; assay type: physicochemical; conditions: for solubility at 24 h: PBS with 1% DMSO, pH 7.4; for solubility: buffer, pH 7.4, 24 h
# [2] = biological target: T1, Scavenger receptor class B member 1 (Mus musculus) (UniProt Q61009); test: (§1) Inhibition of mouse SR-B1 overexpressed in CHO cells assessed as inhibition of [3H]cholesteryl ester uptake into cells after 2 to 3 hrs by liquid scintillation counting; assay type: cell-based
# T1 sequence (whole entry): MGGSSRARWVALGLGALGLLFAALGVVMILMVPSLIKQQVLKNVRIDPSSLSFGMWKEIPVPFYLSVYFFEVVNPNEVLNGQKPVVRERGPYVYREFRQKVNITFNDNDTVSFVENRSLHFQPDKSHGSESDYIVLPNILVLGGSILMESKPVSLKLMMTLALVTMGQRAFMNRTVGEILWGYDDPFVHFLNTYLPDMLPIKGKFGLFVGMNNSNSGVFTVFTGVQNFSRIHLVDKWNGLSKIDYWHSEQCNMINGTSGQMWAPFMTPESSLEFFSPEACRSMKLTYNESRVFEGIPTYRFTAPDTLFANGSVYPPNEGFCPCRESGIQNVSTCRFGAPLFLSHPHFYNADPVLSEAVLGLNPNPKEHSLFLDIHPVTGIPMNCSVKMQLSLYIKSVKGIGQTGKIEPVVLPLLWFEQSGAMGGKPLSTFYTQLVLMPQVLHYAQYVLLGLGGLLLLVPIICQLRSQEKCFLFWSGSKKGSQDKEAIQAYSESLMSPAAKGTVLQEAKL
# Method in brief: (§2)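 IdlA[mSR-BI] cells exposed to HDL carrying [³H]-labeled cholesteryl oleate ester; cellular uptake of [³H]CE measured across a compound dilution series, IC₅₀ from dose-response curve.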
# CHO = test: Cytotoxicity against CHO cells after 24 hrs by CellTiterGlo assay; assay type: cell-based, Cricetulus griseus; conditions: chinese hamster
# Method in brief: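 IdlA[mSR-BI] cells (CHO overexpressing mouse SR-BI) incubated with compound for 24 h; cellular ATP levels read by CellTiter-Glo luminescence.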
# [3] = biological target: T2, Scavenger receptor class B member 1 (Mus musculus, UniProt Q61009); test: Inhibition of mouse SR-B1 overexpressed in CHO cells assessed as inhibition of transfer of the fluorescent lipid DiI from HDL particles to cells after 3 hrs; assay type: cell-based
# T2 sequence (Q61009 whole entry): T1 sequence (whole entry)
# Method in brief: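 Primary assay: uptake of fluorescent lipid DiI from DiI-labeled HDL particles into IdlA[mSR-BI] cells, i.e. CHO cells overexpressing mouse SR-BI. Read-out is cell-associated DiI fluorescence. Compounds that quenched DiI-HDL fluorescence in a dose-dependent manner were excluded by counterscreen. 1 μM BLT-1 served as positive control.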
# [4] = biological target: T1, Scavenger receptor class B member 1 (Mus musculus); test: Inhibition of mouse SR-B1 overexpressed in CHO cells assessed as inhibition of transfer of the fluorescent lipid DiI from HDL particles to cells at 1 uM after 3 hrs; assay type: cell-based
# [5] = biological target: T2, Scavenger receptor class B member 1; test: as §1; assay type: cell-based; method in brief: as §2
# L-type calcium channel = L-type calcium channel (Homo sapiens, UniProt O60840+Q01668+Q13698+Q13936); test: Inhibition of L-type calcium channel (unknown origin) at 10 uM
# [6] = Plasma protein binding in mouse at 5 uM after 5 hrs by equilibrium dialysis; assay type: ADME, cell-free; conditions: read-out: PPB (converted)
# Method in brief: (§3)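 Fraction bound to plasma proteins measured separately in human and mouse plasma.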
# [7] = biological target: T2, Scavenger receptor class B member 1; test: Activity at mouse SR-B1 overexpressed in CHO cells assessed as enhancement of binding of ALexa-488-labeled HDL particles to cells after 3 hrs
# [8] = Stability in human plasma assessed as compound remaining at 5 uM after 5 hrs by UPLC-MS analysis; assay type: ADME, cell-free; conditions: read-out: Stability
# Method in brief: (§4)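 Compound incubated 5 h in human or mouse plasma; percent parent remaining determined.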
# [9] = Stability in human liver microsomes assessed as compound remaining at 1 uM after 1 hr by UHPLC-MS analysis; assay type: ADME; conditions: read-out: Stability
# Method in brief: (§5)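 Compound incubated 1 h with mouse or human liver microsomes; percent parent remaining determined.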
# [10] = Plasma protein binding in human at 5 uM after 5 hrs by equilibrium dialysis; assay type: ADME, cell-free; conditions: read-out: PPB (converted); method in brief: as §3
# [11] = Stability in mouse liver microsomes assessed as compound remaining at 1 uM after 1 hr by UHPLC-MS analysis; assay type: ADME; conditions: read-out: Stability; method in brief: as §5
# [12] = Stability in mouse plasma assessed as compound remaining at 5 uM after 5 hrs by UPLC-MS analysis; assay type: ADME, cell-free; conditions: read-out: Stability; method in brief: as §4
# [13] = biological target: T1, Scavenger receptor class B member 1 (Mus musculus); test: Inhibition of mouse SR-B1 overexpressed in CHO cells assessed as inhibition of receptor-mediated Alexa-594-labeled transferrin endocytosis up to 35 uM; assay type: cell-based
# Method in brief: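 Receptor-mediated endocytosis in IdlA[mSR-BI] cells followed by uptake of Alexa-594-labeled transferrin, compound tested at concentrations up to 35 μM.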
compound,measurement,setting,value
COCC(=O)n1ccc2cc(-c3csc(NC(=O)c4cc(OC)cc(OC)c4)n3)ccc21,solubility at 24 h,[1],0.57 µM
same,inhibition,[2],Active
C[C@@H]1CN([C@H](C)CO)C(=O)c2cc(NC(=O)Cc3cn(C)c4ccccc34)ccc2O[C@H]1CN(C)S(=O)(=O)c1ccc(Cl)cc1,Activity,CHO,Non-toxic
same,IC50,[3],180 nM
same,solubility,[1],0.1 µM
CCCCCCC1CCC/C1=N\NC(N)=S (stereo not drawn),inhibition,[4],> 70%
C[C@@H]1CN([C@H](C)CO)C(=O)c2cc(NC(=O)Cc3cn(C)c4ccccc34)ccc2O[C@H]1CN(C)S(=O)(=O)c1cn(C)cn1,Activity,CHO,Non-toxic
same,IC50,[3],6400 nM
same,solubility,[1],79 µM
C[C@H](C(=O)NC1CCCC1)N(C(=O)Cn1nnc(-c2ccc3c(c2)OCO3)n1)C1CCCCC1,IC50,[5],5 nM
COc1c(NC(=O)C(=O)c2ccc(OCCN3CCOCC3)c3ccccc23)cc(C(C)(C)C)cc1NS(C)(=O)=O [ITX-5061],IC50,[5],770 nM
CC(C)NC(=O)Nc1ccc2c(c1)C(=O)N([C@H](C)CO)C[C@@H](C)[C@H](CN(C)S(=O)(=O)c1ccc(Cl)cc1)O2,Activity,CHO,Non-toxic
same,inhibition at 10 µM,L-type calcium channel,19%
same,"fraction unbound at 5 h, 5 µM",[6],0.053
same,EC50,[7],400 nM
same,"remaining at 5 h, 5 µM",[8],> 99%
same,"remaining at 1 h, 1 µM",[9],10%
same,"fraction unbound at 5 h, 5 µM",[10],0.055
same,"remaining at 1 h, 1 µM",[11],25%
same,"remaining at 5 h, 5 µM",[12],> 99%
same,solubility at 24 h,[1],79 µM
same,IC50,[5],250 nM
same,inhibition,[13],inactive
